The record followed here is ChEMBL document CHEMBL4138124, “Antineoplastic Agents. 605. Isoquinstatins” (2018).

Numbered stars: 1 amine (or outer) side, 2 acyl side, 3 side chain; on linkers, the order of the positions; unused ones are H or OH. Square brackets hold non-standard residues; d marks the D form. Peptide text beside a SMILES is read from it. * marks the point of attachment. Dolaproine = CO[C@@H]([C@@H]1CCCN1)[C@@H](C)C(=O)O; Hexanoyl(6-maleimido) = O=C1C=CC(=O)N1CCCCCC(=O)*; Dil = CC[C@H](C)[C@H](NC)[C@@H](CC(=O)O)OC; PABC = O=C(OCc1ccc(N[*:1])cc1)[*:2]; Cit = NC(=O)NCCC[C@H](N)C(=O)O; NMeV = CN[C@H](C(=O)O)C(C)C; X1 = c1cc(CCN*)c2cnccc2c1; X2 = c1cc(CCN*)c2ccncc2c1; X3 = c1cc2ccc(CCN*)cc2cn1

Common to all, as to type: functional
One assay relates to BXPC-3. Nature of the assay: Growth inhibition of human BxPC3 cells after 48 hrs by SRB assay. The note with it: BXPC-3, 48 h. An outline of the steps: (§1)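 Cells grown in RPMI1640 with 5% fetal bovine serum, seeded in 96-well plates and incubated 24 h before serial dilutions of compound were added. After a further 48 h, cells were fixed with trichloroacetic acid, stained with sulforhodamine B and read on a plate reader. GI50 (concentration giving 50% reduction in net protein increase) was calculated from optical density data.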

In a further assay the test system is MCF7. Nature of the assay: Growth inhibition of human MCF7 cells after 48 hrs by SRB assay. The note with it: MCF7, 48 h. The gist of the method: as §1
The subject of a further assay is DU-145. Nature of the assay: Growth inhibition of human DU145 cells after 48 hrs by SRB assay. The note with it: DU-145, 48 h. An outline of the steps: as §1
Another assay deals with NCI-H460. In words: Growth inhibition of human NCI-H460 cells after 48 hrs by SRB assay. Particulars: NCI-H460, 48 h. An outline of the steps:
as §1

The subject of another assay is KM-20L2. Nature of the assay: Growth inhibition of human KM20L2 cells after 48 hrs by SRB assay. Particulars: KM-20L2, 48 h. An outline of the steps:
as §1

The subject of a further assay is SF-268. In words: Growth inhibition of human SF268 cells after 48 hrs by SRB assay. The note with it: SF-268, 48 h. The gist of the method: as §1

Turning to `CC[C@H](C)[C@@H]([C@@H](CC(=O)N1CCC[C@H]1[C@H](OC)[C@@H](C)C(=O)NCCc1ccc2ccncc2c1)OC)N(C)C(=O)[C@@H](NC(=O)[C@H](C(C)C)N(C)C(=O)OCc1ccc(NC(=O)[C@H](CCCNC(N)=O)NC(=O)[C@@H](NC(=O)CCCCCN2C(=O)C=CC2=O)C(C)C)cc1)C(C)C` ({Hexanoyl(6-maleimido)}-V[Cit][PABC][NMeV]V[Dil][Dolaproine]-X3), the GI50 with BXPC-3 amounted to 149 nM; in the assay with MCF7, 18 nM; with DU-145, 15.7 nM; with NCI-H460 it was 448 nM; in the assay with KM-20L2, 32.2 nM; with SF-268, 9.72 nM.
Take `CC[C@H](C)[C@@H]([C@@H](CC(=O)N1CCC[C@H]1[C@H](OC)[C@@H](C)C(=O)NCCc1ccc2ccncc2c1)OC)N(C)C(=O)[C@@H](NC(=O)[C@@H](NC)C(C)C)C(C)C` (H-[NMeV]V[Dil][Dolaproine]-X3): the concentration for 50% growth inhibition (GI50) came to 44.7 nM in the assay on BXPC-3; 0.149 nM in the assay with MCF7; 0.122 nM in the assay on DU-145; 54.2 nM in the assay on NCI-H460; 0.569 nM in the assay on KM-20L2; 0.325 nM with SF-268.
`CC[C@H](C)[C@@H]([C@@H](CC(=O)N1CCC[C@H]1[C@H](OC)[C@@H](C)C(=O)NCCc1cccc2cnccc12)OC)N(C)C(=O)[C@@H](NC(=O)[C@H](C(C)C)N(C)C)C(C)C`: the GI50 in the assay on BXPC-3 was found to be 7.31 nM; in the assay on MCF7 it was 0.279 nM; in the assay on DU-145, 2.79 nM; in the assay with NCI-H460, 17.3 nM; with KM-20L2, 0.385 nM; in the assay with SF-268 it was 0.266 nM.
On to `CC[C@H](C)[C@@H]([C@@H](CC(=O)N1CCC[C@H]1[C@H](OC)[C@@H](C)C(=O)NCCc1cccc2cnccc12)OC)N(C)C(=O)[C@@H](NC(=O)[C@@H](NC)C(C)C)C(C)C` (H-[NMeV]V[Dil][Dolaproine]-X2), for which the GI50 in the assay on BXPC-3 was found to be 11 nM; with MCF7, 0.095 nM; in the assay on DU-145, 0.677 nM; with NCI-H460 it was 42 nM; with KM-20L2 it was 0.271 nM; with SF-268, 0.132 nM.
As for `CC[C@H](C)[C@@H]([C@@H](CC(=O)N1CCC[C@H]1[C@H](OC)[C@@H](C)C(=O)NCCc1cccc2cnccc12)OC)N(C)C(=O)[C@@H](NC(=O)[C@H](C(C)C)N(C)C(=O)OCc1ccc(NC(=O)[C@H](CCCNC(N)=O)NC(=O)[C@@H](NC(=O)CCCCCN2C(=O)C=CC2=O)C(C)C)cc1)C(C)C` ({Hexanoyl(6-maleimido)}-V[Cit][PABC][NMeV]V[Dil][Dolaproine]-X2), the 50% growth inhibitory concentration (GI50) stood at 307 nM in the assay with BXPC-3; 21.7 nM in the assay on MCF7; 26.9 nM in the assay with DU-145; 396 nM in the assay on NCI-H460; 30.7 nM with KM-20L2; 9.72 nM with SF-268.
With `CC[C@H](C)[C@@H]([C@@H](CC(=O)N1CCC[C@H]1[C@H](OC)[C@@H](C)C(=O)NCCc1cccc2ccncc12)OC)N(C)C(=O)[C@@H](NC(=O)[C@@H](NC)C(C)C)C(C)C` (H-[NMeV]V[Dil][Dolaproine]-X1), the GI50 with BXPC-3 was determined as 40.6 nM; in the assay on MCF7 it was 0.271 nM; in the assay with DU-145, 0.42 nM; with NCI-H460 it was 122 nM; in the assay with KM-20L2, 0.542 nM; in the assay with SF-268, 0.135 nM.
For the compound `CC[C@H](C)[C@@H]([C@@H](CC(=O)N1CCC[C@H]1[C@H](OC)[C@@H](C)C(=O)NCCc1cccc2ccncc12)OC)N(C)C(=O)[C@@H](NC(=O)[C@H](C(C)C)N(C)C)C(C)C`, the GI50 in the assay on BXPC-3 stood at 4.25 nM; in the assay with MCF7 it was 0.133 nM; with DU-145, 0.053 nM; in the assay on NCI-H460, 9.03 nM; in the assay on KM-20L2 it was 0.146 nM; in the assay on SF-268, 0.07 nM.
As for `CC[C@H](C)[C@@H]([C@@H](CC(=O)N1CCC[C@H]1[C@H](OC)[C@@H](C)C(=O)NCCc1ccc2ccncc2c1)OC)N(C)C(=O)[C@@H](NC(=O)[C@H](C(C)C)N(C)C)C(C)C`, the 50% growth inhibitory concentration (GI50) stood at 4.39 nM in the assay on BXPC-3; 0.186 nM with MCF7; 0.033 nM in the assay on DU-145; 9.3 nM in the assay on NCI-H460; 0.399 nM in the assay on KM-20L2; 0.068 nM in the assay on SF-268.
In the case of `CC[C@H](C)[C@@H]([C@@H](CC(=O)N1CCC[C@H]1[C@H](OC)[C@@H](C)C(=O)NCCc1ccc2cccnc2c1)OC)N(C)C(=O)[C@@H](NC(=O)[C@H](C(C)C)N(C)C)C(C)C`, the concentration for 50% growth inhibition (GI50) with NCI-H460 came to 1.19 nM; in the assay on SF-268, 0.03 nM.
For `CC[C@H](C)[C@@H]([C@@H](CC(=O)N1CCC[C@H]1[C@H](OC)[C@@H](C)C(=O)NCCc1cccc2ccncc12)OC)N(C)C(=O)[C@@H](NC(=O)[C@H](C(C)C)N(C)C(=O)OCc1ccc(NC(=O)[C@H](CCCNC(N)=O)NC(=O)[C@@H](NC(=O)CCCCCN2C(=O)C=CC2=O)C(C)C)cc1)C(C)C` ({Hexanoyl(6-maleimido)}-V[Cit][PABC][NMeV]V[Dil][Dolaproine]-X1), the GI50 with BXPC-3 was 524 nM; in the assay with MCF7, 22.4 nM; in the assay with DU-145 it was 23.2 nM; in the assay with NCI-H460, 2240 nM; in the assay on KM-20L2, 32.2 nM; in the assay with SF-268 it was 16.5 nM.
